From ChEMBL document CHEMBL4715748, “Synthesis and biological investigation of new equatorial (β) stereoisomers of 3-aminotropane arylamides with atypical antipsychotic profile” (Bioorg Med Chem, 2016)
Active and inactive are the calls of the source. No cut-off for these calls is given here.

Experiments:
[1] = Effect on body temperature in Swiss Albino mouse assessed as rectal body temperature at 10 mg/kg, ip measured after 30 mins by thermometer (reference value: 0.16 to 0.33 degreeC); format: organism-based; settings: in vivo, 0.5 h
[2] = Effect on body temperature in Swiss Albino mouse assessed as rectal body temperature at 20 mg/kg, ip measured after 30 mins by thermometer (reference value: 0.16 to 0.33 degreeC); format: ADME, organism-based; settings: in vivo, 0.5 h
[3] = Effect on body temperature in Swiss Albino mouse assessed as rectal body temperature at 20 mg/kg, ip measured after 60 mins by thermometer (reference value: 0.33 to 0.61 degreeC); format: ADME, organism-based; settings: in vivo, 1 h
[4] = Effect on body temperature in Swiss Albino mouse assessed as rectal body temperature at 20 mg/kg, ip measured after 90 mins by thermometer (reference value: 0.18 to 0.63 degreeC); format: ADME, organism-based; settings: in vivo, 1.5 h
Mus musculus [5] = experiment: Effect on 8-OH-DPAT-induced hypothermia in Swiss albino mouse assessed as change in rectal body temperature at 10 mg/kg, ip pretreated with compound for 45 mins followed by 8-OH-DPAT challenge and measured after 15 min by thermometer (reference value: -1.82 to -1.66 degreeC); format: functional, organism-based; settings: time 60.0 min
Mus musculus [6] = experiment: Effect on 8-OH-DPAT-induced hypothermia in Swiss albino mouse assessed as change in rectal body temperature at 10 mg/kg, ip pretreated with compound for 45 mins followed by 8-OH-DPAT challenge and measured after 30 min by thermometer (reference value: -1.36 to -1.12 degreeC); format: functional, organism-based; settings: time 75.0 min
Mus musculus [7] = experiment: Effect on 8-OH-DPAT-induced hypothermia in Swiss albino mouse assessed as change in rectal body temperature at 20 mg/kg, ip pretreated with compound for 45 mins followed by 8-OH-DPAT challenge and measured after 45 min by thermometer (reference value: -1.04 to -0.78 degreeC); format: functional, organism-based; settings: time 90.0 min
[8] = Effect on 8-OH-DPAT-induced lower lip retraction in Wistar rat at 20 mg/kg, ip pretreated with compound for 45 mins followed by 8-OH-DPAT challenge and measured after 15 mins (reference value: 2.7 to 2.8); format: functional; settings: time 60 min, 1 h
Mus musculus [9] = experiment: Antipsychotic activity in Swiss Albino mouse assessed as inhibition of apomorphine-induced climbing behaviour at 10 mg/kg, ip administered 30 mins prior to APO challenge and measured after 30 mins; format: functional, organism-based; settings: time 60.0 min
How it was run: (§1)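 Male Albino Swiss mice received compound i.p. (10 mg/kg in 1% Tween 80) 30 min before the test and apomorphine 2.5 mg/kg s.c. 10 min before the test. Each mouse was placed in a cage with a metal grid and scored positive when all four paws were on the grid. Blinded observation every 10 min to 60 min, then at 120 min. n=8, Fisher's exact test with Yates' correction.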

[10] = Half life in pooled human liver microsomes assessed as parent compound remaining at 2.5 uM measured up to 45 mins in presence of NADPH by LC-MS analysis; format: ADME, Microsome
How it was run: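 Compound at 2.5 μM (added from 100 μM stock in 50/50 acetonitrile/water) with 1 mg/mL pooled human liver microsomes and 250 μM NADPH in 0.1 M potassium phosphate pH 7.4 at 37 °C after 5-min preincubation. Sampled at 5, 10, 15, 30, 45 min into ice-cold acetonitrile with atropine internal standard; parent quantified by LC-MS (ESI+, [M+H]+); no-NADPH controls; half-time derived.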

Mus musculus [11] = experiment: Antipsychotic activity Swiss Albino mouse assessed as inhibition of DOI-induced head twitching by measuring number of episodes at 0.625 mg/kg, ip administered 30 mins prior to DOI stimulation (reference value: 19.63 to 19.88); format: functional; settings: 0.5 h
How it was run: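 Male Albino Swiss mice (24–28 g) were habituated to sawdust-lined cages 20 min before the first treatment. Compounds were suspended in 1% aqueous Tween 80 and given i.p. 30 min before (±)-DOI, 2.5 mg/kg i.p. in aqueous solution. Head twitches were counted blind over 20 min, n=8 per group, mean ± SEM, one-way ANOVA with Dunnett's test.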

Mus musculus [12] = experiment: Antipsychotic activity in Swiss Albino mouse assessed as inhibition of apomorphine-induced climbing behaviour at 10 mg/kg, ip administered 30 mins prior to APO challenge and measured after 40 mins; format: functional, organism-based; settings: time 70.0 min; how it was run: as §1
Mus musculus [13] = experiment: Antipsychotic activity in Swiss Albino mouse assessed as inhibition of apomorphine-induced climbing behaviour at 10 mg/kg, ip administered 30 mins prior to APO challenge and measured after 60 mins; format: functional, organism-based; settings: time 90.0 min; how it was run: as §1

Question: For `O=C(NC1CC2CCC(C1)N2Cc1cccc(Br)c1)c1ccc2ccccc2c1` (stereo unspecified), which deltaT [1] is on record?
Answer: The deltaT was -0.2 °C.

Question: What about the deltaT [2] of the same molecule?
Answer: Its deltaT is -0.3 °C.

Question: What about the deltaT [3] of the same molecule?
Answer: Its deltaT is 0.49 °C.

Question: What about the deltaT [4] of the same molecule?
Answer: Its deltaT is 0.36 °C.

Question: What about the deltaT (Mus musculus [5]) of the same molecule?
Answer: The deltaT was -1.32 °C.

Question: What about the deltaT (Mus musculus [6]) of the same molecule?
Answer: The deltaT was -1.62 °C.

Question: What about the deltaT (Mus musculus [7]) of the same molecule?
Answer: Its deltaT is -1.25 °C.

Question: And the Activity [8]?
Answer: The Activity was 2.5.

Question: What about the inhibition (Mus musculus [9]) of the same molecule?
Answer: Its inhibition is “Active”.

Question: What about the half-life at 2.5 µM [10] of the same molecule?
Answer: The half-life at 2.5 µM was over 45 min.

Question: With `Cc1cccc(CN2C3CCC2CC(NC(=O)c2ccc4ccccc4c2)C3)c1` (stereo unspecified) as the molecule, how does the deltaT [1] read?
Answer: Its deltaT is -0.02 °C.

Question: What about the deltaT [2] of the same molecule?
Answer: Its deltaT is 0.04 °C.

Question: And the deltaT [3]?
Answer: The deltaT was 0.47 °C.

Question: And the deltaT [4]?
Answer: Its deltaT is 0.2 °C.

Question: What about the deltaT (Mus musculus [5]) of the same molecule?
Answer: The deltaT was -0.7 °C.

Question: What about the deltaT (Mus musculus [6]) of the same molecule?
Answer: Its deltaT is -0.97 °C.

Question: And the deltaT (Mus musculus [7])?
Answer: Its deltaT is -2.08 °C.

Question: And the Activity [8]?
Answer: The Activity was 2.3.

Question: What about the inhibition (Mus musculus [9]) of the same molecule?
Answer: The inhibition was “Active”.

Question: What about the half-life at 2.5 µM [10] of the same molecule?
Answer: The half-life at 2.5 µM was 30 min.

Question: Which deltaT [1] does the source give for `O=C(NC1CC2CCC(C1)N2Cc1cccc(F)c1)c1ccc2ccccc2c1` (stereo unspecified) here?
Answer: Its deltaT is -0.17 °C.

Question: And the deltaT [2]?
Answer: Its deltaT is -0.36 degrees C.

Question: And the deltaT [3]?
Answer: Its deltaT is 0.43 °C.

Question: And the deltaT [4]?
Answer: Its deltaT is 0.2 °C.

Question: What about the deltaT (Mus musculus [5]) of the same molecule?
Answer: Its deltaT is -1.6 °C.

Question: What about the deltaT (Mus musculus [6]) of the same molecule?
Answer: Its deltaT is -1.37 °C.

Question: And the deltaT (Mus musculus [7])?
Answer: The deltaT was -1.53 °C.

Question: What about the Activity [8] of the same molecule?
Answer: The Activity was 2.3.

Question: And the Activity (Mus musculus [11])?
Answer: Its Activity is 17.38.

Question: And the inhibition (Mus musculus [12])?
Answer: Its inhibition is “Active”.

Question: What about the half-life at 2.5 µM [10] of the same molecule?
Answer: The half-life at 2.5 µM was over 45 min.

Question: Which results are given for `O=C(NC1CC2CCC(C1)N2Cc1ccc(F)cc1)c1ccc2ccccc2c1` (stereo unspecified)?
Answer: deltaT [1]: -0.17 °C; deltaT [2]: -0.33 °C; deltaT [3]: 0.46 °C; deltaT [4]: 0.23 °C; deltaT (Mus musculus [5]): -1.55 °C; deltaT (Mus musculus [6]): -1.32 °C; deltaT (Mus musculus [7]): -1.43 °C; Activity [8]: 2.4; Activity (Mus musculus [11]): 17.63; inhibition (Mus musculus [13]): Active; half-life at 2.5 µM [10]: > 45 min

Question: Which deltaT [1] does the source give for `O=C(NC1CC2CCC(C1)N2Cc1cccc(Cl)c1)c1ccc2ccccc2c1` (stereo unspecified) here?
Answer: Its deltaT is 0.17 °C.

Question: What about the deltaT [2] of the same molecule?
Answer: Its deltaT is -0.38 °C.

Question: And the deltaT [3]?
Answer: The deltaT was 0.41 °C.

Question: What about the deltaT [4] of the same molecule?
Answer: Its deltaT is 0.41 °C.

Question: And the deltaT (Mus musculus [5])?
Answer: Its deltaT is -1.03 °C.

Question: And the deltaT (Mus musculus [6])?
Answer: Its deltaT is -1.22 °C.

Question: What about the deltaT (Mus musculus [7]) of the same molecule?
Answer: Its deltaT is -2.22 °C.

Question: And the Activity [8]?
Answer: The Activity was 2.1.

Question: And the half-life at 2.5 µM [10]?
Answer: Its half-life at 2.5 µM is over 45 min.
